# A selection: hits, their analogues and other compounds. The true share with any hit is near 1.8%.
# TAG inh: inhibitors of triacylglycerol accumulation, primary screen, cell-based, uHTS, fluorescence, H9c2. inhibition, % at 12.5 µM. AID 651582, 2012. H9c2 cells, Nile Red lipid (TAG) fluorescence; cells loaded with 200 µM oleic acid. actives 0.66% (n = 230,000);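 active = pattern-corrected inhibition of lipid staining of at least 50% with the nuclear-stain viability signal not falling by more than 50%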;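 also: 0% = DMSO wells and 100% = triacsin C control wells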
# 697 NFkB inh: inhibitors of PMA/ionomycin-induced NF-kB reporter, 697 cells, primary screen, B-cell NF-kB inhibitor project, cell-based, luminescence, uHTS. actives 0.33% (n = 330,000). inhibition, % at 4 µM. 697 B-cell NF-kB luciferase reporter, 16 h. AID 435022, 2010; in the data active = inhibition above about 35%
# Jurkat NFkB inh: inhibitors of induced NF-kB luciferase reporter, primary screen, TCR NF-kB activation inhibitor project, cell-based, luminescence, uHTS | Jurkat, PMA/ionomycin-induced NF-kB luciferase reporter | inhibition, % at 4 µM | actives 0.53% (n = 330,000); in the data active = inhibition above about 50%
# iPSC survival up: enhancers of single-cell hiPSC survival, primary screen, ATPlite luminescence; actives 0.044% (n = 360,000); survival enhancement, % at 20 µM; 100% = ROCK inhibitor wells, 0% = DMSO; in the data active = survival enhancement above about 18%;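 also: cells exposed to compounds for 16 hours before the ATP read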
# Gli-Sufu antag: Gli-Sufu pathway antagonists, primary screen, luciferase luminescence, Sufu-KO-LIGHT cells, uHTS | inhibition, % at 5 µM | actives 0.74% (n = 340,000) | Sufu-KO-LIGHT fibroblasts, Gli luciferase reporter luminescence | AID 588413, 2011;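 active = inhibition above about 55%, limit read from the data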;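 also: 0% = DMSO-treated cells and 100% = wells with medium but no cells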
# Hep lipid drop: inhibitors of hepatocyte lipid droplet formation, primary screen, imaging, high-throughput imaging, BODIPY stain | inhibition, % at 6.5 µM | AML12 mouse hepatocytes, oleate lipid droplets | actives 0.4% (n = 240,000) | AID 1656, 2009;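 active = lipid droplet intensity inhibited by at least 50%, with more than 500 cells counted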
#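 material = mouse AML12 hepatocyte cell line, fixed after treatment | also added = 100 µM oleic acid challenge | doses = compound at 6.5 µM only | schedule = overnight exposure | technique = Image-based BODIPY and DAPI two-channel analysis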
# 697 NFkB conf: PMA/ionomycin-induced NF-kB reporter inhibitors, 697 retest, confirmation, B-cell NF-kB inhibitor project, cell-based, luminescence, single concentration | shares compounds with 697 NFkB inh | 697 B-cell NF-kB luciferase, 16 h | inhibition, % at 4 µM | actives 35% (n = 2,000) | AID 449746, 2010; in the data active = inhibition mostly above about 28%, no sharp cut-off; inactive = mostly below about 22%
# * hit, by the source's call; i = inactive; ? = inconclusive; / = no result shown; ! = a repeat was not active.
SMILES,TAG inh,697 NFkB inh,Jurkat NFkB inh,iPSC survival up,Gli-Sufu antag,Hep lipid drop,697 NFkB conf
COCCOC(=O)c1[nH]c2c(c1C)C(=O)CC(c1cccs1)C2 (stereo not drawn),44,/,/,-1,5,?,/
C=CCN(C(=O)CC(NC(C)=O)c1ccccc1)c1nc(-c2ccc(S(C)(=O)=O)cc2)cs1 (stereo not drawn),/,-13,-30,0,-10,1,/
O=C(COC(=O)/C=C/c1ccco1)Nc1cc(S(=O)(=O)N2CCOCC2)ccc1Cl,8,6,2,0,-8,/,/
CC(C)N1C(=O)S/C(=C/c2ccc3c(c2)n(C)c(=O)n3C)C1=O,36,47*,-8,-2,11,/,40*
c1ccc2nc(-c3ccc(N4CCOCC4)cc3)ccc2c1,/,-348,-67,-7,-24,-25,-291
COC(=O)CSc1nnc(-c2sc3ccccc3c2Cl)o1,1,40*,-1,-2,5,/,43*
COc1cc(/C=N/NC(=O)c2cc(-c3cccc(OC(C)C)c3)nc3ccccc23)ccc1O,6,i,-12,-1,-22,/,-384
Cc1c(CCC(=O)N[C@@H](C)C(=O)O)c(=O)oc2cc3oc4c(c3cc12)CCCC4,/,41*,12,0,11,-15,18
Cc1ccc(-c2cc3onc(-c4ccccc4)c3c(=O)n2C)cc1,-15,-346,-100,-3,-17,/,-385
Cc1ccc2oc(-c3cccc(N)c3)nc2c1,1,-139,-96,-2,-116,7,/
COc1ccc(NS(=O)(=O)c2cc(NC(=O)c3cc(=O)c4ccccc4o3)ccc2OC)cc1,12,38*,7,2,-4,2,33*
O=C(c1ccc(CS(=O)Cc2ccc(Cl)cc2)o1)N1CCN(c2cccc(Cl)c2)CC1 (stereo not drawn),/,-12,21,1,-4,-2,/
COc1cccc(-c2cc(C(=O)Nc3ccncc3)c3ccccc3n2)c1,-9,-65,0,0,1,-9,/
CCSCCOC(=O)C1=C(C)NC2=C(C(=O)CCC2)C1c1coc2ccccc2c1=O (stereo not drawn),-4,36*,4,-2,6,/,14
NC(=O)C1CCCN(C(=O)c2ccc(NC(=O)c3cccs3)cc2)C1 (stereo not drawn),-6,0,-7,-1,1,/,/
CNCCCOc1ccc(C)cc1Br,-3,-8,9,-1,1,-18,/
CCC(c1nnc(SCC(=O)NC2CCCCC2)n1Cc1ccccc1)N(C)C (stereo not drawn),6,39*,4,0,-1,/,2
CC(C)Cc1nnc(NC(=O)c2ccc3c(c2)OCCO3)s1,9,-268,-128,-3,-88,/,-193
CCOc1cc(/C=C(/C#N)c2nc3ccccc3[nH]2)ccc1Oc1ccc([N+](=O)[O-])cn1,/,40*,9,-1,17,-6,7
Cc1c(CC(=O)NCCCC(=O)O)c(=O)oc2cc3c(cc12)CCC(C)(C)O3,/,52*,-2,0,3,1,51*
Cn1c(=O)cc(Nc2ccccc2)c2c(=O)n(-c3ccccc3)c(=O)n(-c3ccccc3)c21,9,43*,-7,-1,12,-29,32*
O=C1NC(Cc2ccccc2)c2nc3ccc(Cl)cc3c(=O)n2-c2cc3ccccc3cc21 (stereo not drawn),22,/,/,1,/,/,/
COCC(=O)NC1(c2nnnn2CCOC(=O)Nc2ccc(Cl)cc2)CCCCC1,7,8,-9,-3,-21,19,/
Cc1ccc(C(=O)Oc2oc(-c3ccccc3)nc2C=Nc2ccc(N(C)C)cc2)cc1,10,35*,-70,-2,-34,5,9
